Measurements pooled from the literature.
pH: 7.4

Structure (SMILES)	technique	matrix	time	quantity	result
CCCCCC(=O)N[C@H]1[C@H]([C@H](O)[C@H](O)CO)OC(C(=O)O)=C[C@@H]1O	shake flask	aqueous buffer	2 h	logD	-0.92
O=C1NC2(CCC2)C(=O)N1c1ccc(F)c(C(F)(F)F)c1	HPLC	–	–	chromatographic logD	3
COc1cc(C(=O)c2nc(-c3cccc4[nH]ccc34)c[nH]2)cc(OC)c1OC	–	–	–	logD	3.69
O=c1c2cc(Cl)ccc2[nH]c(=S)n1Cc1cccnc1	shake flask	aqueous buffer	–	logD	3.16
c1cc(-c2ccc3ncnc(Nc4ncco4)c3c2)cc(N2C[C@H]3C[C@@H]2CO3)c1	shake flask	aqueous buffer	–	logD	3.5
CC1(C)NC(=O)N(c2ccc(F)c(C(F)(F)F)c2F)C1=O	HPLC	–	–	chromatographic logD	2.7
Cc1ccc2[nH]c(=S)n(Cc3cccnc3)c(=O)c2c1	shake flask	aqueous buffer	–	logD	2.88
CCCCCc1cn([C@H]2[C@H]([C@H](O)[C@H](O)CO)OC(C(=O)O)=C[C@@H]2O)nn1	shake flask	aqueous buffer	2 h	logD	-0.3
